Experimental data taken from ChEMBL document CHEMBL1152964, “Bicyclic cyanothiazolidines as novel dipeptidyl peptidase 4 inhibitors” (Bioorg Med Chem Lett, 2009).

molecular target: T1, Prolyl endopeptidase FAP (Homo sapiens, UniProt Q12884); assay: Inhibition of human recombinant FAP expressed in Sf9 cells by fluorescence assay
T1 sequence (Q12884 whole entry): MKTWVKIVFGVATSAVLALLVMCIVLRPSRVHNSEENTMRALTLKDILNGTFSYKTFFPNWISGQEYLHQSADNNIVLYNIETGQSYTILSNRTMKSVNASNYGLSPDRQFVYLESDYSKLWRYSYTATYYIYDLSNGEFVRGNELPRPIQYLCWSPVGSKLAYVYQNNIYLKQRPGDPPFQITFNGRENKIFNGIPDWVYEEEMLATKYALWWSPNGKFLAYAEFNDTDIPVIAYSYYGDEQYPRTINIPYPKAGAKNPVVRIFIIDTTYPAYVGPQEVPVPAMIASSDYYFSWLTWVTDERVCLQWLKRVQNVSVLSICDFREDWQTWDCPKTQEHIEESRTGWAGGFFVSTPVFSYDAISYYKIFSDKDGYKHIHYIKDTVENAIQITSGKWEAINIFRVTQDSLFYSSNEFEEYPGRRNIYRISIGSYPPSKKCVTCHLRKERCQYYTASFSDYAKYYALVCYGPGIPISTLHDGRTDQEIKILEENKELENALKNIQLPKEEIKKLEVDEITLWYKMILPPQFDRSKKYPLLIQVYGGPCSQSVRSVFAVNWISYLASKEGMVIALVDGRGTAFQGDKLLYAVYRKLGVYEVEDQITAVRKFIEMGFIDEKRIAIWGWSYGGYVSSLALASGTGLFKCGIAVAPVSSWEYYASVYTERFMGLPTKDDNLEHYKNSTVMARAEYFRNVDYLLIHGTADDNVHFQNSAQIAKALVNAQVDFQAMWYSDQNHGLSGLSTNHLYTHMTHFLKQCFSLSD
In short: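 Recombinant human FAP, His-tagged, expressed in infected insect cells grown 48 h and purified by His-tag column. Enzyme preincubated with inhibitor (0.5 nM to 50 µM; dissolved in DMSO or 50 mM glycine pH 3.0) 10 min at 27 °C in 25 mM Tris pH 8. Ala-Pro AMC substrate was then added and AMC release read at ex 360/em 460 nm. IC50 was fitted by nonlinear regression.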

| Structure (SMILES) | IC50 |
| --- | --- |
| CC(C)C[C@@]1(N)C[C@@H]2SC[C@@H](C#N)N2C1=O | > 10 µM |
| N#C[C@@H]1CS[C@H]2C[C@](N)(Cc3ccccc3)C(=O)N12 | > 10 µM |
| CC[C@H](C)[C@@]1(N)C[C@@H]2SC[C@@H](C#N)N2C1=O | > 10 µM |
| N#C[C@@H]1CS[C@H]2C[C@](N)(c3ccccc3)C(=O)N12 | > 10 µM |
| CC(C)[C@@]1(N)C[C@@H]2SC[C@@H](C#N)N2C1=O | > 10 µM |

Now from value to molecule:

| IC50 | Structure (SMILES) |
| --- | --- |
| > 10 µM | N#C[C@@H]1CS[C@H]2C[C@](N)(c3ccc(F)cc3)C(=O)N12 |
| > 10 µM | N#C[C@@H]1CS[C@H]2C[C@](N)(CC3CCCCC3)C(=O)N12 |
| > 10 µM | N#C[C@@H]1CS[C@H]2C[C@](N)(CCc3ccccc3)C(=O)N12 |
| > 10 µM | N#C[C@@H]1CS[C@H]2C[C@](N)(C3CCCC3)C(=O)N12 |
| > 10 µM | CC[C@@]1(N)C[C@@H]2SC[C@@H](C#N)N2C1=O |
| > 10 µM | N#C[C@@H]1CS[C@H]2C[C@](N)(C3CCCCC3)C(=O)N12 |

molecular target: Dipeptidyl peptidase 4 (Homo sapiens, UniProt P27487); assay: Inhibition of human recombinant DPP4 by fluorescence assay
Sequence (P27487 whole entry): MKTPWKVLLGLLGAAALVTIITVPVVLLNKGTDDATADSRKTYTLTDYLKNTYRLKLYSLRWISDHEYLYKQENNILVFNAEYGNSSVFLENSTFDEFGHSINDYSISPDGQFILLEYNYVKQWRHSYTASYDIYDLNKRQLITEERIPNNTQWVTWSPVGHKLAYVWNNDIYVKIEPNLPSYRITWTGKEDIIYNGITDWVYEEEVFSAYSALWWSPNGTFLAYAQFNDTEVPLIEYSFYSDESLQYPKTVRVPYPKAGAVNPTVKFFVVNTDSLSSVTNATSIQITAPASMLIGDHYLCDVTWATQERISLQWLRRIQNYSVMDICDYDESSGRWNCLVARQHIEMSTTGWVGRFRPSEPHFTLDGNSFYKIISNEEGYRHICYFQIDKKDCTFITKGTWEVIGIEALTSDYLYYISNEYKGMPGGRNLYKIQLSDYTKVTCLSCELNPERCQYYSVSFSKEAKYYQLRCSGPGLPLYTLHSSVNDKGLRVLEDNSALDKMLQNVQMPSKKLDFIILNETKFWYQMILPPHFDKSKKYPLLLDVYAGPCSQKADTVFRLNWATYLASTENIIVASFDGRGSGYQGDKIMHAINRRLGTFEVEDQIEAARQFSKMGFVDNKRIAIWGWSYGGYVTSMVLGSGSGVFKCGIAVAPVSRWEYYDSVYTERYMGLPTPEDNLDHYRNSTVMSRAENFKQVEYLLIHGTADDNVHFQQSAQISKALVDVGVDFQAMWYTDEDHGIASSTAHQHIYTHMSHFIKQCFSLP

| IC50 | Structure (SMILES) |
| --- | --- |
| > 1.6 µM | N#C[C@@H]1CS[C@H]2CC[C@@H](N)C(=O)N12 |
| > 16 µM | N#C[C@@H]1CS[C@H]2C[C@@H](NCCc3ccccc3)C(=O)N12 |
| > 16 µM | N#C[C@@H]1CS[C@H]2C[C@@H](NC3CCCC3)C(=O)N12 |
| > 1.6 µM | N#C[C@@H]1CS[C@H]2CC[C@H](N)C(=O)N12 |
